Measured values taken from ChEMBL document CHEMBL2069224, “Synthesis and cytotoxic activity of non-naturally substituted 4-oxycoumarin derivatives” (Bioorg Med Chem Lett, 2012).
Values after ≈ are worked out from the molar mass of the structure shown. Active and inactive are the calls of the source. The rule behind the calls is not given here.

Key:
MCF7 [1] = assay: Cytotoxicity against human MCF7 cells assessed as cell viability at 10 uM after 72 hrs by WST1 assay relative to control; assay type: functional; conditions: MCF7, 72 h, read-out: Activity
Summary of the method: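 After 24 h attachment, MCF-7 cells (RPMI 1640, 10% FBS, L-glutamine, antibiotics, 37 °C, 5% CO2) were exposed 72 h to a single 10 µM concentration. WST-1 was added at 1/10 volume, incubated 60 min at 37 °C, and absorbance read at 450 nm. Viability is expressed as % of vehicle-treated cells, from three independent experiments each in triplicate.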

HL-60 [2] = assay: Cytotoxicity against human HL60 cells assessed as cell viability at 10 uM after 72 hrs by WST1 assay relative to control; assay type: functional; conditions: HL-60, 72 h, read-out: Activity
Summary of the method: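 Suspension HL-60 cells were kept in IMDM with 20% FBS, L-glutamine and antibiotics at 37 °C under 5% CO2. They were seeded without an attachment wait and exposed 72 h to a single 10 µM concentration. WST-1 was added at 1/10 volume, incubated 60 min at 37 °C, and formazan read at 450 nm. Viability is given as % of vehicle-treated cells, from three independent experiments in triplicate.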

MCF7 [3] = assay: Cytotoxicity against human MCF7 cells after 72 hrs by WST1 assay in presence of 20% FBS; assay type: functional, cell-based; conditions: MCF7, 72 h
Summary of the method: (§1)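 MCF-7 cells from ATCC were grown in RPMI 1640 with 10% FBS, 2 mM L-glutamine and antibiotics at 37 °C under 5% CO2. They were seeded in 96-well plates, allowed to attach 24 h, then treated 72 h at 0.01–100 µM in 10% or 20% FBS. WST-1 was added at 1/10 volume for 60 min at 37 °C and A450 read. IC50 came from nonlinear least-squares fitting of % viability vs vehicle.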

HL-60 [4] = assay: Cytotoxicity against human HL60 cells after 72 hrs by WST1 assay in presence of 20% FBS; assay type: functional, cell-based; conditions: HL-60, 72 h
Summary of the method: (§2)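 HL-60 cells from ATCC were grown in IMDM with 2 mM L-glutamine, 20% FBS, amphotericin B, penicillin and streptomycin at 37 °C under 5% CO2. Suspension cells were seeded without an attachment wait, then treated 72 h at 0.01–100 µM in 10% or 20% FBS. WST-1 was added at 1/10 volume for 60 min at 37 °C and A450 read. IC50 came from a nonlinear least-squares fit of % viable cells vs vehicle.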

U-937 [5] = assay: Cytotoxicity against human U937 cells after 72 hrs by WST1 assay in presence of 20% FBS; assay type: functional, cell-based; conditions: U-937, 72 h
Summary of the method: (§3)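 Cells were cultured with 10% FBS. Viability runs used 10% or 20% FBS and 72 h exposure over 0.01–100 µM. WST-1 cleavage to formazan was read at 450 nm. % viable cells vs vehicle was fitted by nonlinear least squares to give IC50.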

[6] = Cytotoxicity against mouse Neuro2a cells after 72 hrs by WST1 assay in presence of 20% FBS; assay type: functional, cell-based; conditions: N2a; summary of the method: as §3
MCF7 [7] = assay: Cytotoxicity against human MCF7 cells after 72 hrs by WST1 assay in presence of 10% FBS; assay type: functional, cell-based; summary of the method: as §1
HL-60 [8] = assay: Cytotoxicity against human HL60 cells after 72 hrs by WST1 assay in presence of 10% FBS; assay type: functional, cell-based; summary of the method: as §2
U-937 [9] = assay: Cytotoxicity against human U937 cells after 72 hrs by WST1 assay in presence of 10% FBS; assay type: functional, cell-based; summary of the method: as §3
N2a = assay: Cytotoxicity against mouse Neuro2a cells after 72 hrs by WST1 assay in presence of 10% FBS; assay type: functional, cell-based; summary of the method: as §3
[10] = Solubility of the compound in RPMI 1640 medium by microscopic analysis; assay type: physicochemical
Summary of the method: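 Compound solubility in the assay medium was judged by microscopic inspection.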

SMILES | viability at 10 µM (MCF7 [1]) | viability at 10 µM (HL-60 [2]) | other results
COc1cc(OC)c2c(O)cc(=O)oc2c1 | 17.1% | 23.2% | IC50 (MCF7 [3]): 2.1 µM; IC50 (HL-60 [4]): 2 µM; IC50 (U-937 [5]): 0.21 µM; IC50 [6]: 0.55 µM; Activity (MCF7 [7]): Active; Activity (HL-60 [8]): Active; Activity (U-937 [9]): Active; Activity (N2a): Active; solubility [10]: 20 µM (≈ 4.44 µg/mL)
COc1ccc(-c2c(O)c3ccccc3oc2=O)c(OC)c1 | 91.9% | 100% | 
CC/C(=C(\c1ccccc1)c1ccc(OCCN(C)C)cc1)c1ccccc1 [TAMOXIFEN] |  |  | IC50 (MCF7 [3]): 8.6 µM; IC50 (HL-60 [4]): 14.3 µM
COc1ccc2c(O)cc(=O)oc2c1OC | 114% | 28.9% | IC50 (MCF7 [3]): 62.3 µM; IC50 (HL-60 [4]): 9.1 µM; IC50 (U-937 [5]): 4.3 µM; IC50 [6]: 1.4 µM; Activity (HL-60 [8]): Active; Activity (U-937 [9]): Active; Activity (N2a): Active; solubility [10]: 100 µM (≈ 22.2 µg/mL)
Cc1ccc2oc(=O)c(-c3ccccc3)c(OCc3ccccc3)c2c1 | 53.5% | 92.3% | 
Cc1ccc2oc(=O)cc(OCc3ccccc3)c2c1 | 104% | 76% | 
O=c1oc2ccccc2c(OCc2ccccc2)c1-c1ccccc1 | 113% | 94.7% | 
O=c1oc2ccccc2c(O)c1-c1ccccc1 | 96.7% | 73.4% | 
O=c1cc(OCc2ccccc2)c2ccccc2o1 | 95% | 72.7% | 
COc1ccc(-c2c(O)c3ccccc3oc2=O)cc1 | 115% | 86.6% | 
COc1ccc(-c2c(O)c3cc(C)ccc3oc2=O)cc1 | 106% | 83.9% | 
COc1ccc(-c2c(O)c3cc(C)ccc3oc2=O)c(OC)c1 | 69% | 74.4% | 
Cc1ccc2oc(=O)c(-c3ccccc3)c(O)c2c1 | 72.6% | 73.9% | 
O=c1ccc2ccccc2o1 [COUMARIN] |  |  | IC50 (MCF7 [3]): > 50 µM; IC50 (HL-60 [4]): > 50 µM; IC50 (U-937 [5]): > 50 µM; IC50 [6]: > 50 µM
